Laboratory results taken from ChEMBL document CHEMBL1649438, “Activities of ceftobiprole and other cephalosporins against extracellular and intracellular (THP-1 macrophages and keratinocytes) forms of methicillin-susceptible and methicillin-resistant Staphylococcus aureus” (Antimicrob Agents Chemother, 2009).
In brackets after ≈: the same amount, converted by molar mass.

Columns and labels:
Staphylococcus aureus [1] = experiment: Antimicrobial activity against Panton-valentine leucocidin-positive community-acquired methicillin-resistant Staphylococcus aureus N4042228 infected in human THP-1 cells assessed as bacterial count per mg of cell protein at low extracellular compound concentration after 24 hrs; format: functional
Outline: (§1)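 THP-1 human macrophages infected with S. aureus (postphagocytosis inoculum 1.5 × 10^6 to 3.0 × 10^6 CFU/mg cell protein), then incubated 24 h with increasing extracellular antibiotic concentrations. Change in log10 CFU/mg cell protein from the postphagocytosis inoculum, n = 3. Hill function fitted on log-transformed data. Low-concentration value (E0) and high-concentration value (Emax) are extrapolated. Where a pH is given, concentrations are expressed as multiples of the broth MIC at that pH.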

Staphylococcus aureus [2] = experiment: Antimicrobial activity against Panton-valentine leucocidin-positive community-acquired methicillin-resistant Staphylococcus aureus N4042228 infected in human THP-1 cells assessed as bacterial count per mg of cell protein at high extracellular compound concentration after 24 hrs; format: functional; outline: as §1
Staphylococcus aureus [3] = experiment: Antimicrobial activity against Panton-valentine leucocidin-positive community-acquired methicillin-resistant Staphylococcus aureus N4042228 infected in human THP-1 cells assessed as bacterial count per mg of cell protein at high extracellular compound concentration after 24 hrs at pH 5.5; format: functional; outline: as §1
Staphylococcus aureus [4] = experiment: Antimicrobial activity against Panton-valentine leucocidin-positive community-acquired methicillin-resistant Staphylococcus aureus STA 228 infected in human THP-1 cells assessed as bacterial count per mg of cell protein at high extracellular compound concentration after 24 hrs at pH 5.5; format: functional; outline: as §1
Staphylococcus aureus [5] = experiment: Antimicrobial activity against Panton-valentine leucocidin-positive community-acquired methicillin-resistant Staphylococcus aureus isolate MEH2225605 infected in human THP-1 cells assessed as bacterial count per mg of cell protein at high extracellular compound concentration after 24 hrs at pH 5.5; format: functional; outline: as §1
Staphylococcus aureus [6] = experiment: Antimicrobial activity against methicillin-susceptible Staphylococcus aureus […] infected in human THP-1 cells assessed as bacterial count per mg of cell protein at low extracellular compound concentration after 24 hrs at pH 7.4; format: functional; conditions: pooled result: one value given for 6 cell lines, strains, targets or settings
Outline: (§2)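 Human THP-1 macrophage-like cells were infected with S. aureus to a postphagocytosis inoculum of 1.5 × 10^6 to 3.0 × 10^6 CFU/mg cell protein. Cells were then exposed 24 h to increasing extracellular antibiotic concentrations. Response was the log10 CFU change per mg protein from the postphagocytosis inoculum, n = 3. A Hill function was fitted on log-transformed axes. E0 and Emax were extrapolated to infinitely low and high concentrations. Cs was read by graphical interpolation. Concentrations were expressed as multiples of the broth MIC at pH 5.5 or pH 7.4.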

Staphylococcus aureus [7] = experiment: Antimicrobial activity against methicillin-susceptible Staphylococcus aureus ATCC 11632 infected in human THP-1 cells assessed as bacterial count per mg of cell protein at high extracellular compound concentration after 24 hrs at pH 5.5; format: functional; outline: as §2
Staphylococcus aureus [8] = experiment: Antimicrobial activity against methicillin-susceptible Staphylococcus aureus NRS52 infected in human THP-1 cells assessed as change in bacterial count after 24 hrs at pH 5.5; format: functional, organism-based; conditions: NRS52, THP-1, 24 h
Outline: (§3)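 THP-1 macrophages infected as described previously, with a postphagocytosis inoculum of 1.5 × 10⁶ to 3.0 × 10⁶ CFU/mg cell protein. Cells were exposed 24 h to increasing extracellular antibiotic concentrations. Response is the change in log10 CFU/mg protein from the inoculum (n = 3), fitted to a Hill function. E0 and Emax were extrapolated to infinitely low and high concentrations. EC50 and static concentration (graphical interpolation) are expressed as multiples of the broth MIC at pH 5.5 or 7.4.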

Staphylococcus aureus [9] = experiment: Antimicrobial activity against hospital-acquired methicillin-resistant Staphylococcus aureus […] infected in human THP-1 cells assessed as change in bacterial count after 24 hrs at pH 7.4; format: functional, organism-based; conditions: THP-1, 24 h; outline: as §3
Staphylococcus aureus [10] = experiment: Antimicrobial activity against hospital-acquired vancomycin-intermediate Staphylococcus aureus NRS18 infected in human THP-1 cells assessed as change in bacterial count after 24 hrs at pH 7.4; format: functional, organism-based; conditions: NRS18, THP-1, 24 h; outline: as §3
Staphylococcus aureus [11] = experiment: Ratio of MIC for beta-lactamase-negative methicillin-susceptible Staphylococcus aureus ATCC 25923 by microdilution method at pH 7.4 to ratio of MIC for beta-lactamase-negative methicillin-susceptible Staphylococcus aureus ATCC 25923 by microdilution method at pH 5.5; format: functional
Outline: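 MICs were measured by broth microdilution, with the broth adjusted to pH 7.4 or pH 5.5 before inoculation. pH was confirmed at the end of the assay to within ±0.1 unit. The value is the fold decrease in MIC between pH 7.4 and pH 5.5.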

Staphylococcus aureus [12] = experiment: Antimicrobial activity against methicillin-susceptible Staphylococcus aureus ATCC 25923 infected in human keratinocytes assessed as bacterial count per mg of cell protein at low extracellular compound concentration after 24 hrs; format: functional
Outline: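 Primary human skin keratinocytes were grown in defined keratinocyte serum-free medium and infected with S. aureus to 1.5 × 10^6 to 3.0 × 10^6 CFU/mg cell protein. Cells were exposed 24 h to increasing extracellular concentrations. Response was the log10 CFU change from the postphagocytosis inoculum, fitted by a Hill equation with slope 1. Cs is the concentration giving CFU equal to the original inoculum, found by graphical interpolation.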

Staphylococcus aureus [13] = experiment: Antimicrobial activity against methicillin-susceptible Staphylococcus aureus ATCC 11632 infected in human THP-1 cells assessed as bacterial count per mg of cell protein at low extracellular compound concentration after 24 hrs; format: functional; outline: as §2
Staphylococcus aureus [14] = experiment: Antimicrobial activity against methicillin-susceptible Staphylococcus aureus NRS52 infected in human THP-1 cells assessed as bacterial count per mg of cell protein at low extracellular compound concentration after 24 hrs; format: functional; outline: as §2
Staphylococcus aureus [15] = experiment: Antimicrobial activity against hospital-acquired methicillin-resistant Staphylococcus aureus ATCC 33591 infected in human THP-1 cells assessed as bacterial count per mg of cell protein at high extracellular compound concentration after 24 hrs; format: functional; outline: as §1
Staphylococcus aureus [16] = experiment: Antimicrobial activity against hospital-acquired methicillin-resistant Staphylococcus aureus ATCC 33591 infected in human THP-1 cells assessed as change in bacterial count after 24 hrs; format: functional, organism-based; conditions: ATCC 33591, THP-1, 24 h; outline: as §3
Staphylococcus aureus [17] = experiment: Antimicrobial activity against hospital-acquired methicillin-resistant Staphylococcus aureus ATCC 33592 infected in human THP-1 cells assessed as bacterial count per mg of cell protein at low extracellular compound concentration after 24 hrs; format: functional; outline: as §3
Staphylococcus aureus [18] = experiment: Antimicrobial activity against hospital-acquired vancomycin-intermediate Staphylococcus aureus NRS18 infected in human THP-1 cells assessed as bacterial count per mg of cell protein at low extracellular compound concentration after 24 hrs; format: functional; outline: as §2

For `Nc1nc(/C(=N/O)C(=O)N[C@@H]2C(=O)N3C(C(=O)O)=C(/C=C4\CCN([C@@H]5CCNC5)C4=O)CS[C@H]23)ns1` [CEFTOBIPROLE], the log10cfu (Staphylococcus aureus [1]) was 3.45, the log10cfu (Staphylococcus aureus [2]) was -1.12 and the log10cfu (Staphylococcus aureus [3]) was -1.02. For the same compound, the log10cfu (Staphylococcus aureus [4]) was -1.02, the log10cfu (Staphylococcus aureus [5]) was -1.02 and the log10cfu (Staphylococcus aureus [6]) was 3.06. The log10cfu (Staphylococcus aureus [7]) was 1.04, the EC50 (Staphylococcus aureus [8]) was 0.41 × MIC and the EC50 (Staphylococcus aureus [9]) was 0.28 ×MIC. For the same compound, the EC50 (Staphylococcus aureus [10]) was 0.28 ×MIC, the “fold change (FC)” value (Staphylococcus aureus [11]) was 2 and the log10cfu (Staphylococcus aureus [12]) was 2.48. For the same compound, the log10cfu (Staphylococcus aureus [13]) was 3.03, the log10cfu (Staphylococcus aureus [14]) was 2.89 and the log10cfu (Staphylococcus aureus [15]) was -0.78. For the same compound, the EC50 (Staphylococcus aureus [16]) was 0.27 µg/mL (≈ 0.505 µM), the log10cfu (Staphylococcus aureus [17]) was 2.58 and the log10cfu (Staphylococcus aureus [18]) was 2.83.
